Test results: ChEMBL document CHEMBL1150774, “1-[(Imidazolidin-2-yl)imino]indazole. Highly alpha 2/I1 selective agonist: synthesis, X-ray structure, and biological activity” (J Med Chem, 2008)
Calls of active or inactive are those of the source. The calls are words filed in the database; no cut-off is given here.

Tests used:
[1] = target: Nischarin (Rattus norvegicus, UniProt Q4G017); assay: Displacement of [3H]clonidine from imidazoline 1 receptor in Sprague-Dawley rat kidney
Outline: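 Crude P2 membranes from male rat kidney (250-280 g), 0.2-0.5 mg protein. Labelled with 3 nM [3H]clonidine; 10 µM rauwolscine present to block α2 sites; specific binding defined by 10 µM rilmenidine. 11 test concentrations. 50 mM Tris-HCl pH 7.4, 45 min at room temperature. Filtration, scintillation counting; IC50 is displacement of 50% of specific binding.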

[2] = species on record: Rattus norvegicus; assay: Selectivity for Sprague-Dawley rat alpha 2 adrenoceptor over Sprague-Dawley rat imidazoline 1 receptor
[3] = Displacement of [3H][…] from alpha2 adrenoceptor in Sprague-Dawley rat brain
Outline: (§1)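 Crude P2 membranes from male rat brain (250-280 g), washed and stored at -70 °C. 0.2-0.3 mg protein incubated with 11 concentrations (0.01 nM to 100 µM) plus 1 nM [3H]2BFI (I2) or 1 nM [3H]RX821002 (α2). Nonspecific binding: 10 µM BU224 (I2) or 10 µM rauwolscine (α2). Run in triplicate, 45 min at room temperature. Ki by Cheng-Prusoff, 3-4 experiments.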

[4] = Displacement of [3H]2BFI from imidazoline 2 receptor in Sprague-Dawley rat brain; outline: as §1
[5] = system: Rattus norvegicus; assay: Hypotensive activity in Wistar rat assessed as decrease in mean arterial blood pressure at 0.1 mg/kg, iv after 10 mins; assay type: functional
Outline: (§2)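 Male rats (200-250 g) anaesthetised with thiopental 70 mg/kg ip, then maintained at 30 (µg/kg)/min. Saline-thiopental infusion at 1.2 mL/h; 40 min recovery, then 40 min saline. Compound given as iv bolus at 0.1 mg/kg. MAP and HR recorded directly at 100 Hz. ΔMAP and ΔHR taken relative to time 0; 4-7 experiments; repeated-measures ANOVA.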

[6] = system: Rattus norvegicus; assay: Hypotensive activity in Wistar rat assessed as decrease in mean arterial blood pressure at 0.1 mg/kg, iv after 90 mins; assay type: functional; outline: as §2
[7] = system: Rattus norvegicus; assay: Hypotensive activity in Wistar rat assessed as decrease in heart rate at 0.1 mg/kg, iv after 10 mins; assay type: functional; outline: as §2
[8] = system: Rattus norvegicus; assay: Hypotensive activity in Wistar rat assessed as decrease in mean arterial blood pressure at 0.1 mg/kg, iv after 30 mins; assay type: functional; outline: as §2
[9] = system: Rattus norvegicus; assay: Hypotensive activity in Wistar rat assessed as decrease in mean arterial blood pressure at 0.1 mg/kg, iv after 60 mins; assay type: functional; outline: as §2
[10] = system: Rattus norvegicus; assay: Hypotensive activity in Wistar rat assessed as decrease in heart rate at 0.1 mg/kg, iv after 30 mins; assay type: functional; outline: as §2
[11] = system: Rattus norvegicus; assay: Hypotensive activity in Wistar rat assessed as decrease in heart rate at 0.1 mg/kg, iv after 60 mins; assay type: functional; outline: as §2
[12] = system: Rattus norvegicus; assay: Hypotensive activity in Wistar rat assessed as decrease in heart rate at 0.1 mg/kg, iv after 90 mins; assay type: functional; outline: as §2
[13] = system: Rattus norvegicus; assay: Reversal of hypotensive activity in Wistar rat at 10 mg/kg, iv in presence of RX821002; assay type: functional, organism-based; set-up: dose 10 mg/kg
[14] = species on record: Rattus norvegicus; assay: Hypotensive activity in Wistar rat assessed as mean arterial blood pressure; assay type: functional

Nischarin, sequence (Q4G017 whole entry): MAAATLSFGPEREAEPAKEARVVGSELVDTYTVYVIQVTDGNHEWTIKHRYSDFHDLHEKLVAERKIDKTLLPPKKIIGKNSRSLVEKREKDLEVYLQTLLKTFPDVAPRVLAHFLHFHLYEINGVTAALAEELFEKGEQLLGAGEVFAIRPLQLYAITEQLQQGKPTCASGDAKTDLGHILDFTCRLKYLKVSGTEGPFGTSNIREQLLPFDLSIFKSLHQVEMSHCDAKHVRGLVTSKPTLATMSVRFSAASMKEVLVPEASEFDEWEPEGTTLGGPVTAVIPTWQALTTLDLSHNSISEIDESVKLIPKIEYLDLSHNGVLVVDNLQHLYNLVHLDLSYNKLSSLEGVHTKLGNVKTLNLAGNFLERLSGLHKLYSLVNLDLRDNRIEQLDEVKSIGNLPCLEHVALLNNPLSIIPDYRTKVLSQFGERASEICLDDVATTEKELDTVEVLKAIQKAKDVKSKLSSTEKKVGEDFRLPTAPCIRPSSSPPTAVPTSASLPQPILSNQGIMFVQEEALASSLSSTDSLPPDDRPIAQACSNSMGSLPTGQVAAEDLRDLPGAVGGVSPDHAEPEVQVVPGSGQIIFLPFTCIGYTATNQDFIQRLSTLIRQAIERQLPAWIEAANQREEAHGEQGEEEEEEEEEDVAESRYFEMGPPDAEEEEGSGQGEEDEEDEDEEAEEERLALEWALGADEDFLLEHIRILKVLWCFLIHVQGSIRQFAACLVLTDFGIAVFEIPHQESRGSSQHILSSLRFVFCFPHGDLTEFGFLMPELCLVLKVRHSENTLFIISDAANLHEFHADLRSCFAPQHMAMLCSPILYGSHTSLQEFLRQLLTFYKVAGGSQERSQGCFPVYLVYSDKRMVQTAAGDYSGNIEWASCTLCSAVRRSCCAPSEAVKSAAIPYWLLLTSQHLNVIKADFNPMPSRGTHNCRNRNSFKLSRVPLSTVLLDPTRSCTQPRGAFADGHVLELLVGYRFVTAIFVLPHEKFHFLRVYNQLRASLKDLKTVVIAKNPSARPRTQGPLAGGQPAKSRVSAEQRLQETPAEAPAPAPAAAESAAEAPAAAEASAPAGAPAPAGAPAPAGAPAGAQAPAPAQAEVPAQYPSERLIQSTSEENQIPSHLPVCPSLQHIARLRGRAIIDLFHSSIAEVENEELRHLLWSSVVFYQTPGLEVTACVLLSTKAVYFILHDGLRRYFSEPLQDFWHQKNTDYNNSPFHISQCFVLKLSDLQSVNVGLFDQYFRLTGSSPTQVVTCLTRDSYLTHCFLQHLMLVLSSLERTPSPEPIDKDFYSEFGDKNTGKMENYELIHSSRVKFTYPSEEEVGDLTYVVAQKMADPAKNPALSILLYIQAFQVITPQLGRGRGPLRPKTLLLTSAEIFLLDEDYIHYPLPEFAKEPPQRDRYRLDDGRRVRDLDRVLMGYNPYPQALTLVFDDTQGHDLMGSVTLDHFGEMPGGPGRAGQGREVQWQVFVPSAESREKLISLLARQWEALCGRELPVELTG

## c1ccc2c(c1)nnn2N=C1NCCN1
[1]
  IC50: 84.6 µM
[2]
  Selectivity ratio: < 8.46
[3]
  Ki: > 10 µM
[4]
  Ki: > 10 µM

## Cc1nn(N=C2NCCN2)c2ccccc12
[3]
  Ki: 71.1 µM

## Cc1ccc2cnn(N=C3NCCN3)c2c1.Cl
[5]
  Activity: -13.2 mmHg
[3]
  Ki: 0.0491 µM
[6]
  Activity: -11 mmHg
[7]
  Activity: -71.8 bpm
[8]
  Activity: -23.4 mmHg
[9]
  Activity: -20.8 mmHg
[4]
  Ki: 19.2 µM
[10]
  Activity: -43.5 bpm
[11]
  Activity: -26.4 bpm
[12]
  Activity: -22.2 bpm

## Cl.Clc1cccc2c1cnn2N=C1NCCN1
[1]
  IC50: 31.5 µM
[5]
  Activity: -10.9 mmHg
[2]
  Selectivity ratio: 511
[3]
  Ki: 0.0616 µM
[6]
  Activity: -10.9 mmHg
[7]
  Activity: -60.8 bpm
[8]
  Activity: -14 mmHg
[9]
  Activity: -12.3 mmHg
[4]
  Ki: 11.1 µM
[10]
  Activity: -32.2 bpm
[11]
  Activity: -24.3 bpm
[12]
  Activity: -19 bpm

## COc1cccc2c1cnn2N=C1NCCN1.Cl
[1]
  IC50: 13.5 µM
[5]
  Activity: -3.7 mmHg
[2]
  Selectivity ratio: 0.19
[3]
  Ki: 69.6 µM
[6]
  Activity: -12.9 mmHg
[7]
  Activity: -18.6 bpm
[8]
  Activity: -7.6 mmHg
[9]
  Activity: -11 mmHg
[4]
  Ki: 5.98 µM
[10]
  Activity: -9.7 bpm
[11]
  Activity: -12.5 bpm
[12]
  Activity: -11.6 bpm

## c1ccc2nn(N=C3NCCN3)cc2c1
[3]
  Ki: 78.3 µM
[4]
  Ki: 77.8 µM

## Cl.Clc1ccc2c(cnn2N=C2NCCN2)c1
[1]
  IC50: 17 µM
[5]
  Activity: -0.2 mmHg
[2]
  Selectivity ratio: 149
[3]
  Ki: 0.114 µM
[6]
  Activity: -1.1 mmHg
[7]
  Activity: 0.6 bpm
[8]
  Activity: -1.4 mmHg
[9]
  Activity: -2.8 mmHg
[4]
  Ki: 20.6 µM
[10]
  Activity: 7.2 bpm
[11]
  Activity: 12.8 bpm
[12]
  Activity: 28.6 bpm

## Clc1cccc2nn(N=C3NCCN3)cc12
[1]
  IC50: 47.8 µM
[2]
  Selectivity ratio: 15.3
[3]
  Ki: 3.14 µM
[4]
  Ki: 13.1 µM

## Clc1ccc2nn(N=C3NCCN3)cc2c1
[1]
  IC50: 24.7 µM
[2]
  Selectivity ratio: 0.33
[3]
  Ki: 74.1 µM
[4]
  Ki: 33.2 µM

## Cc1ccc2cn(N=C3NCCN3)nc2c1
[1]
  IC50: 19.7 µM
[2]
  Selectivity ratio: 0.39
[3]
  Ki: 50.7 µM
[4]
  Ki: 42.9 µM

## Cc1cccc2c1cnn2N=C1NCCN1.Cl
[1]
  IC50: 38.5 µM
[5]
  Activity: -17.7 mmHg
[2]
  Selectivity ratio: 1040
[3]
  Ki: 0.0371 µM
[6]
  Activity: -10.1 mmHg
[7]
  Activity: -104.2 bpm
[8]
  Activity: -29 mmHg
[9]
  Activity: -14.1 mmHg
[4]
  Ki: 10.4 µM
[10]
  Activity: -88.3 bpm
[11]
  Activity: -22.7 bpm
[12]
  Activity: -2.1 bpm

## COc1ccc2cnn(N=C3NCCN3)c2c1.Cl
[5]
  Activity: -16.5 mmHg
[3]
  Ki: 0.0962 µM
[6]
  Activity: -5.3 mmHg
[7]
  Activity: -33 bpm
[8]
  Activity: -17.1 mmHg
[9]
  Activity: -11.6 mmHg
[4]
  Ki: 33.6 µM
[10]
  Activity: -23.6 bpm
[11]
  Activity: -4.1 bpm
[12]
  Activity: 14.3 bpm

## Cc1cc2ncn(N=C3NCCN3)c2cc1C
[3]
  Ki: 10.1 µM
[4]
  Ki: > 10 µM

## Cc1ccc2c(cnn2N=C2NCCN2)c1.Cl
[1]
  IC50: 20.3 µM
[5]
  Activity: -4.1 mmHg
[2]
  Selectivity ratio: 460
[3]
  Ki: 0.0442 µM
[6]
  Activity: -4.9 mmHg
[7]
  Activity: -104.2 bpm
[8]
  Activity: -3.6 mmHg
[9]
  Activity: -4.6 mmHg
[4]
  Ki: 7.16 µM
[10]
  Activity: -3.2 bpm
[11]
  Activity: -1 bpm
[12]
  Activity: -3 bpm

## Cc1cccc2cnn(N=C3NCCN3)c12.Cl
[1]
  IC50: 0.387 µM
[5]
  Activity: -14.8 mmHg
[2]
  Selectivity ratio: 7.23
[3]
  Ki: 0.0535 µM
[13]
  Activity: Active
[6]
  Activity: -43.2 mmHg
[7]
  Activity: -110 bpm
[8]
  Activity: -40.6 mmHg
[9]
  Activity: -43.5 mmHg
[4]
  Ki: 2.52 µM
[14]
  ED50: 0.6 µg/kg
[10]
  Activity: -115 bpm
[11]
  Activity: -122.9 bpm
[12]
  Activity: -119.9 bpm

## Cl.c1ccc2c(c1)cnn2N=C1NCCN1 [MARSANIDINE HYDROCHLORIDE]
[1]
  IC50: 54.5 µM
[5]
  Activity: -6.9 mmHg
[2]
  Selectivity ratio: 3880
[3]
  Ki: 0.0141 µM
[6]
  Activity: -22.1 mmHg
[7]
  Activity: -48.5 bpm
[8]
  Activity: -30.9 mmHg
[9]
  Activity: -29 mmHg
[4]
  Ki: 16.9 µM
[10]
  Activity: -49 bpm
[11]
  Activity: -31.4 bpm
[12]
  Activity: -9.7 bpm

## Cl.c1ccc(-c2nn(N=C3NCCN3)c3ccccc23)cc1
[1]
  IC50: 76.5 µM
[5]
  Activity: -4.1 mmHg
[2]
  Selectivity ratio: 2.96
[3]
  Ki: 25.8 µM
[6]
  Activity: -11.4 mmHg
[7]
  Activity: -17.7 bpm
[8]
  Activity: -7.6 mmHg
[9]
  Activity: -10 mmHg
[4]
  Ki: 0.684 µM
[10]
  Activity: -10.1 bpm
[11]
  Activity: -11.1 bpm
[12]
  Activity: -12.7 bpm

## c1ccc2c(c1)ncn2N=C1NCCN1
[1]
  IC50: > 100 µM
[2]
  Selectivity ratio: > 16.6
[3]
  Ki: 6.02 µM
[4]
  Ki: > 10 µM

## Cc1ccc2nn(N=C3NCCN3)cc2c1
[1]
  IC50: 13.4 µM
[2]
  Selectivity ratio: 0.29
[3]
  Ki: 45.6 µM
[4]
  Ki: 11.4 µM

## Cc1cccc2nn(N=C3NCCN3)cc12
[3]
  Ki: 11.8 µM
[4]
  Ki: 35.1 µM
